This is an account of results in ChEMBL document CHEMBL2046322, “Discovery of 1,3-Diaminobenzenes as Selective Inhibitors of Platelet Activation at the PAR1 Receptor” (ACS Med Chem Lett, 2012).

Series [1] addresses T1, Proteinase-activated receptor 1 (Homo sapiens) (UniProt P25116).
T1 sequence (whole entry): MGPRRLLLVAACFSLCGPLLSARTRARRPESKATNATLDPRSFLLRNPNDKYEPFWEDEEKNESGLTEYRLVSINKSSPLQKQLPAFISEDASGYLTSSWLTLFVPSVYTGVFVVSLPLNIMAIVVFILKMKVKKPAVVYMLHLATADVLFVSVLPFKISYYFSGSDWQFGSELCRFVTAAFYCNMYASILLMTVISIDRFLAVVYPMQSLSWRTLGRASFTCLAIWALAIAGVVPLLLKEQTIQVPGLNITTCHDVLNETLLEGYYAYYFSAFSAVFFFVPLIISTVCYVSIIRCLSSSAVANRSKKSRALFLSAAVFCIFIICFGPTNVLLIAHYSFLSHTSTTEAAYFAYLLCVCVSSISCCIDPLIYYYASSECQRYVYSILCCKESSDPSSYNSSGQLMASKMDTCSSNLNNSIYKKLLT
In words: Inhibition of SFLLRN-NH2-stimulated PAR1-mediated platelet activation in […] assessed as surface expression of P-selectin at 10 uM after 20 mins by flow cytometry. The format is cell-based.

The subject of series [2] is Plasma. In words: Metabolic stability in human plasma assessed as compound remaining at 5 uM after 5 hrs. The format is ADME, cell-free. The gist of the method: (§1)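 Compound incubated in human or mouse plasma; stability reported as percent remaining after 5 h.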
Series [3] has as its system Plasma. Put plainly: Metabolic stability in mouse plasma assessed as compound remaining at 5 uM after 5 hrs. The format is ADME, cell-free. The gist of the method: as §1
For series [4], the system named is Plasma. In words: Plasma protein binding in human. The format is ADME, cell-free.
Series [5] deals with Plasma. In words: Plasma protein binding in mouse. The format is ADME, cell-free.
Series [6] deals with T2, Proteinase-activated receptor 1 (Homo sapiens, UniProt P25116).
T2 sequence (P25116 whole entry): T1 sequence (whole entry)
In words: Inhibition of SFLLRN-NH2-stimulated PAR1-mediated platelet activation in […] assessed as surface expression of P-selectin after 20 mins by flow cytometry. The arrangement: species or system Plasma.

Where only a bound is given, the exact number is not on record here.

Broadly, the inhibition is the share of the control response that was lost under treatment. In the case of `CCCC(=O)Nc1cccc(NC(=O)c2ccc(OC)cc2)c1`, the inhibition in series [1] stood at 15%.
As to `CCCNC(=O)c1coc(NC(=O)c2ccccc2Br)n1`, the inhibition in series [1] was less than 1%.
For the compound `O=C(Nc1cccc(N2CCCCC2=O)c1)c1ccccc1Br`, the inhibition in series [1] worked out at 9%. The Stability with Plasma [2] is listed as 94%; in the series on Plasma [3], 82%. The PPB in the series on Plasma [4] amounted to 82%; in the series with Plasma [5], 72%.
Turning to `CCCC(=O)Nc1cccc(NC(=O)c2ccccc2OC)c1`, the inhibition in series [1] turned out to be 50%.
In the case of `CCCC(=O)Nc1cccc(NC(=O)c2cnc3ccccc3c2)c1`, the inhibition in series [1] turned out to be 10%.
On the same count and under the same terms, the result for `CCCC(=O)Nc1cccc(NC(=O)c2cccc(C#N)c2)c1` reads 70%; that for `O=C(Nc1cccc(NC(=O)c2ccccc2Br)c1)c1ccccc1`, 67%; that for `CCC(=O)Nc1cccc(NC(=O)c2ccccc2C)c1C`, 5%.
Turning to `O=C(Nc1cccc(N2CCCS2(=O)=O)c1)c1ccccc1Br`, the inhibition in series [1] was 8%. Moreover, the Stability is reported as more than 99% in the series with Plasma [2] and 98% in the series on Plasma [3]. Besides, the PPB in the series on Plasma [5] is on record as 76%.
With `CCCC(=O)Nc1cccc(NC(=O)c2ccccc2)c1`, the inhibition in series [1] was found to be 64%.
The IC50 is the concentration that inhibits the measured activity by half. As for `CCCC(=O)Nc1cccc(NC(=O)c2ccccc2CC)c1`, the IC50 in series [6] turned out to be 520 nM. In addition, in series [1], the inhibition was more than 99%.
For the compound `CCCCC(=O)Nc1cccc(NC(=O)c2ccccc2Br)c1`, the inhibition in series [1] is less than 1%.
As to `CCCC(=O)Nc1cccc(NC(=O)c2cccc(Cl)c2Cl)c1`, in series [6], the IC50 is 3120 nM. The inhibition in series [1] came to 99%.
On to `CCS(=O)(=O)Nc1cccc(NC(=O)c2ccccc2Br)c1`, for which the inhibition in series [1] amounted to 27%. Further, the Stability in the series with Plasma [2] was 99%; with Plasma [3], more than 99%. In addition, the PPB stood at 93% in the series with Plasma [4] and 69% in the series with Plasma [5].
Turning to `CCCC(=O)Nc1cccc(NC(=O)c2ccccc2-c2ccccc2)c1`, the inhibition in series [1] was less than 1%.
As for `O=C(Nc1ccnc(NC(=O)c2ccccc2Br)c1)c1ccccc1`, the inhibition in series [1] stood at 11%.
Still for that read-out and setting: next, `CCCC(=O)Nc1cccc(NC(=O)c2ccc(S(C)(=O)=O)cc2)c1`: 10%; `CCCC(=O)Nc1ccc(Cl)c(NC(=O)c2ccccc2Br)c1`: 35%.
In the case of `CC(=O)N1CCCc2ccc(NC(=O)c3ccccc3Br)cc21`, the inhibition in series [1] is 10%. The Stability came out at 92% in the series with Plasma [2] and 71% in the series on Plasma [3]. The PPB with Plasma [5] was determined as 89%.
Regarding `CCCC(=O)Nc1cccc(N(C)C(=O)c2ccccc2Br)c1`, the inhibition in series [1] was less than 1%. The values for the Stability in the series on Plasma [2] and in the series with Plasma [3] were 19% and less than 1%, respectively. This compound also displayed a PPB with Plasma [4] of 89%.
On to `CCCC(=O)Nc1cccc(NC(=O)c2c(C)cccc2C)c1`, for which the IC50 in series [6] is 3000 nM. The inhibition in series [1] stood at 98%.
Take `O=C(Nc1cc(NC(=O)C2CCCC2)ccn1)c1ccccc1Br`: the inhibition in series [1] was less than 1%.
In the case of `CCCC(=O)Nc1cccc(NC(=O)c2cc(F)ccc2Br)c1`, the IC50 in series [6] was found to be 600 nM. Besides, the inhibition in series [1] is more than 99%.
With `CCCC(=O)Nc1cccc(NC(=O)c2cc(Cl)ccc2Br)c1`, the concentration for half-maximal inhibition (IC50) in series [6] was 380 nM. In series [1], the inhibition was found to be 68%.
Regarding `CCCC(=O)Nc1cccc(NC(=O)c2cccc(-c3ccccc3)c2)c1`, the IC50 in series [6] stood at 2200 nM. Also, the inhibition in series [1] came out at 98%.
Consider `CCCC(=O)Nc1cccc(NCc2ccccc2Br)c1`, for which the inhibition in series [1] was 60%. The Stability in the series with Plasma [2] came out at 73%; in the series with Plasma [3], 1%.
As for `CCCC(=O)Nc1cccc(NC(=O)c2cccc(C)c2)c1`, the inhibition in series [1] was found to be 88%.
On to `CCCC(=O)Nc1cccc(NC(=O)c2ccccc2C(F)(F)F)c1`, for which the half-inhibitory concentration (IC50) in series [6] amounted to 1290 nM. In series [1], the inhibition was 99%.
On to `CCC(C)(C)C(=O)Nc1cccc(NC(=O)c2ccccc2Br)c1`, for which the inhibition in series [1] is 21%. Moreover, the Stability with Plasma [2] and in the series on Plasma [3] was more than 99% throughout. For the same compound, the PPB in the series on Plasma [4] worked out at 95%.
In the case of `CC(=O)Nc1cccc(NC(=O)c2ccccc2Cl)c1`, the inhibition in series [1] came out at 35%.
Regarding `CCCCS(=O)(=O)Nc1cccc(NC(=O)c2ccccc2Br)c1`, in series [1], the inhibition turned out to be 31%. Besides, the results for the Stability in the series on Plasma [2] and with Plasma [3] were 97% and more than 99%, respectively.
Turning to `CCCC(=O)Nc1cccc(NC(=O)c2cccc([N+](=O)[O-])c2)c1`, in series [1], the inhibition was 55%.
In the case of `O=C(Nc1cccc(NC(=O)C2CCCC2)c1)c1ccccc1Br`, the IC50 in series [6] came to 520 nM. Besides, the inhibition in series [1] came out at 91%. For the same compound, the Stability in the series with Plasma [3] was found to be 26%.
As for `CC(C)CNC(=O)c1coc(NC(=O)c2ccccc2Br)n1`, the inhibition in series [1] was less than 1%.
Same read-out and setting: next, `CCCC(=O)Nc1cccc(NC(=O)c2ccccc2C(=O)N(C)C)c1`: 48%.
As to `CCCNC(=O)c1cccc(NC(=O)c2ccccc2Cl)c1`, in series [6], the IC50 was determined as 1800 nM. The inhibition in series [1] is 99%.
For `CCCC(=O)Nc1cccc(NC(=O)c2ccc(F)cc2Br)c1`, in that order: 390 nM and more than 99%.
As for `CCCC(=O)Nc1cccc(NC(=O)c2ccccc2S(C)(=O)=O)c1`, the inhibition in series [1] amounted to 21%.
On the same count and under the same terms, the result for `CCCC(=O)Nc1ccnc(NC(=O)c2ccccc2Br)c1` reads less than 1%; that for `CCCC(=O)Nc1cccc(C(=O)Nc2ccccc2Cl)c1`, 67%; that for `CCCC(=O)Nc1ccc(NC(=O)c2ccccc2Br)cc1`, 1%.
Consider `CCCC(=O)Nc1cccc(NC(=O)c2cc(C)ccc2Br)c1`, for which, in series [6], the IC50 is 480 nM. The inhibition in series [1] is more than 99%.
As for `Cc1ccccc1C(=O)Nc1cccc(NC(=O)Cc2ccc(Cl)cc2)c1`, in series [1], the inhibition amounted to 40%.
On the same count and under the same terms, next, `CCCC(=O)Nc1cccc(NC(=O)c2cccnc2)c1`: less than 1%; `CCCC(=O)Nc1cccc(NC(=O)c2cccc(NC(C)=O)c2)c1`: 55%.
As to `CCCC(=O)Nc1cccc(NC(=O)c2ccc(Cl)cc2)c1`, in series [1], the inhibition was determined as 80%.
As to `CCCC(=O)Nc1cccc(NC(=O)c2ccccc2C)c1`, the IC50 in series [6] is 770 nM. In addition, in series [1], the inhibition stood at 98%.
Take `CCCC(=O)Nc1cccc(NC(=O)c2ccc(C)cc2)c1`: the inhibition in series [1] was determined as 25%.
Same read-out and setting: the result for `CCCC(=O)Nc1cccc(NC(=O)c2ccco2)c1` reads 30%.
In the case of `CCCC(=O)Nc1cccc(NC(=O)c2ccccc2Cl)c1`, the 50% inhibitory concentration (IC50) in series [6] came to 1100 nM. Moreover, the inhibition in series [1] is more than 99%.
As to `CC(C)C(=O)Nc1cccc(NC(=O)c2ccccc2Br)c1`, in series [6], the IC50 worked out at 1410 nM. Moreover, the inhibition in series [1] stood at 88%. For the same compound, the Stability in the series on Plasma [3] was 83%.
In the case of `CCCC(=O)Nc1cccc(NC(=O)c2ccccc2OC(F)(F)F)c1`, the IC50 in series [6] was determined as 710 nM. For the same compound, the inhibition in series [1] was more than 99%.
As to `CCCC(=O)Nc1cccc(NC(=O)c2ccc(C(F)(F)F)cc2)c1`, the inhibition in series [1] stood at 30%.
Same read-out and setting: the result for `CCCC(=O)Nc1cccc(NC(=O)c2ccc(F)cc2)c1` reads 85%.
For `CCCC(=O)Nc1cccc(NC(=O)c2ccccc2F)c1`, the IC50 in series [6] was 970 nM. For the same compound, the inhibition in series [1] turned out to be 99%.
Consider `CCCC(=O)Nc1cccc(NC(=O)c2c(Cl)cccc2Br)c1`, for which the IC50 in series [6] came to 2280 nM. Besides, the inhibition in series [1] is more than 99%.
For the compound `CCCC(=O)Nc1ccc2nc(-c3ccccc3Br)[nH]c2c1`, in series [1], the inhibition was 39%.
The same measure, in the same setting: next, `CCCC(=O)Nc1cccc(NC(=O)c2cccc(S(C)(=O)=O)c2)c1`: 25%.
